Data: PubChem BioAssay AID504483 (The Scripps Research Institute Molecular Screening Center, 2011)
The source made the active and inactive calls.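 The calls were made as follows: active = inhibition of the enzyme at or above 50% at 0.1 µM compound; inactive = the rest.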

Target: Platelet-activating factor acetylhydrolase (Mus musculus) (UniProt Q60963)
Assay: murine plasma PAF acetylhydrolase inhibitors – cell lysate, gel-based competitive ABPP, COS-7 proteome, fluorescence, selectivity assay for PAFAH2 inhibitor project, late-stage follow-up (AID 504483)
Settings: murine pPAFAH, gel ABPP FP-Rh, at 1 µM (top of the series)
How it was run: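 Material: soluble COS-7 proteome expressing murine pPAFAH; medium: DPBS buffer; probe or stimulus: FP-Rh, 2 µM final; timing: compound 30 min at 25 °C, FP-Rh 30 min; technique: gel ABPP, in-gel fluorescence band density; control set: DMSO-only high, blank-gel background low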

Sequence of Platelet-activating factor acetylhydrolase (Mus musculus) (Q60963 whole entry, looked up): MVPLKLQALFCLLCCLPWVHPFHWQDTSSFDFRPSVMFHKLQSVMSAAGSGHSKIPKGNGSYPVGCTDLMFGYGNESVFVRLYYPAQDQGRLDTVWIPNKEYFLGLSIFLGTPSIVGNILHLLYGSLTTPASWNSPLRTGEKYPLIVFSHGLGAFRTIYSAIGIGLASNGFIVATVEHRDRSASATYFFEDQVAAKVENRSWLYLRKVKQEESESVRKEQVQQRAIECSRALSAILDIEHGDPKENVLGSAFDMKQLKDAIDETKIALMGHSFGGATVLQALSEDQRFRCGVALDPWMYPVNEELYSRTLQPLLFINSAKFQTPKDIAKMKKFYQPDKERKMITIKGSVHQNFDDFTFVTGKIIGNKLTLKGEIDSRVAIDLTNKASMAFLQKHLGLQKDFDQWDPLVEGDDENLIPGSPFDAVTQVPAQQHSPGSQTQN

Q: Which inhibition does the source give for `O=C(N1CCCC1)n1ncc(-c2ccc(-c3ccccc3)cc2)n1` here?
A: 85% (inactive)
